≈ marks a conversion by molar mass, not a printed value.
Key:
Pseudomonas aeruginosa = assay: Antibacterial activity against Pseudomonas aeruginosa ATCC 27853 assessed as reduction in bacterial growth; format: functional
Outline: (§1)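 CLSI broth microdilution in cation-supplemented Mueller–Hinton broth II; overnight starter cultures (37 °C, shaking, 18–24 h) adjusted by OD600 to ~10^6 CFU/mL. Compounds dosed from DMSO stocks (10 mg/mL stock) as two-fold dilutions, 64–0.5 mg/L. Plates held 37 °C, 18–24 h. MIC = lowest concentration without visible growth. Three independent runs, each in duplicate.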

Staphylococcus aureus [1] = assay: Antibacterial activity against methicilin-resistant Staphylococcus aureus NRS 194 assessed as reduction in bacterial growth; format: functional
Outline: (§2)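 CLSI broth microdilution in cation-supplemented Mueller–Hinton broth II. Starter cultures were grown overnight at 37 °C with shaking from a single MHA colony, then diluted by OD600 to ~10^6 CFU/mL. Compounds came from 10 mg/mL DMSO stocks and were tested two-fold from 64 to 0.5 mg/L. Plates were incubated 37 °C for 18–24 h. MIC was taken as the lowest concentration with no visible growth. Three independent runs, each in duplicate.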

Staphylococcus aureus [2] = assay: Antibacterial activity against methicilin-resistant Staphylococcus aureus NRS 129 assessed as reduction in bacterial growth; format: functional; outline: as §2
Staphylococcus aureus [3] = assay: Antibacterial activity against methicilin-resistant Staphylococcus aureus NRS 192 assessed as reduction in bacterial growth; format: functional; outline: as §2
Staphylococcus aureus [4] = assay: Antibacterial activity against methicilin-resistant Staphylococcus aureus NRS 198 assessed as reduction in bacterial growth; format: functional; outline: as §2
Staphylococcus aureus [5] = assay: Antibacterial activity against vancomycin-resistant Staphylococcus aureus VRS 1 assessed as reduction in bacterial growth; format: functional; outline: as §2
Acinetobacter baumannii = assay: Antibacterial activity against Acinetobacter baumannii BAA-1605 assessed as reduction in bacterial growth; format: functional; outline: as §1
[6] = Cytotoxicity against african green monkey Vero cells assessed as reduction in cell viability incubated for 72 hrs by MTT assay; format: toxicity, cell-based; settings: chlorocebus sabaeus
Outline: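 Vero (ATCC CCL-81) cells seeded at ~10^3 per well, 37 °C, 5% CO2. After 24 h, compound added at 100–12.5 μg/mL for 72 h. MTT then given for 4 h at 37 °C, formazan dissolved in DMSO, absorbance read at 540 nm. CC50 taken as the concentration giving 50% viability loss; doxorubicin as positive control; triplicate.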

Staphylococcus aureus [7] = assay: Antibacterial activity against methicilin-resistant Staphylococcus aureus NRS 119 assessed as reduction in bacterial growth; format: functional; outline: as §2
Enterococcus faecium [8] = assay: Antibacterial activity against vancomycin-resistant Enterococcus faecium NR 31912 assessed as inhibition of bacterial growth
Enterococcus faecalis [9] = assay: Antibacterial activity against vancomycin-susceptible Enterococcus faecalis NR 31884 assessed as inhibition of bacterial growth incubated for 18 to 24 hrs by broth microdilution assay; format: functional; settings: time 18-24 hrs; outline: as §1
Escherichia coli = assay: Antibacterial activity against Escherichia coli ATCC 25922 assessed as reduction in bacterial growth; format: functional; outline: as §1
Staphylococcus aureus [10] = assay: Antibacterial activity against methicilin-resistant Staphylococcus aureus NRS 191 assessed as reduction in bacterial growth; format: functional; outline: as §2
Staphylococcus aureus [11] = assay: Antibacterial activity against vancomycin-resistant Staphylococcus aureus VRS 4 assessed as reduction in bacterial growth; format: functional; outline: as §2
Enterococcus faecalis [12] = assay: Antibacterial activity against vancomycin-susceptible Enterococcus faecalis NR 31888 assessed as inhibition of bacterial growth incubated for 18 to 24 hrs by broth microdilution assay; format: functional; settings: time 18-24 hrs; outline: as §1
Staphylococcus aureus [13] = assay: Antibacterial activity against methicilin-resistant Staphylococcus aureus NRS 193 assessed as reduction in bacterial growth; format: functional; outline: as §2
Enterococcus faecium [14] = assay: Antibacterial activity against vancomycin-resistant Enterococcus faecium NR 31909 assessed as inhibition of bacterial growth
Enterococcus faecalis [15] = assay: Antibacterial activity against vancomycin-susceptible Enterococcus faecalis NR 31886 assessed as inhibition of bacterial growth incubated for 18 to 24 hrs by broth microdilution assay; format: functional; settings: time 18-24 hrs; outline: as §1
Enterococcus faecalis [16] = assay: Antibacterial activity against vancomycin-susceptible Enterococcus faecalis NR 31885 assessed as inhibition of bacterial growth incubated for 18 to 24 hrs by broth microdilution assay; format: functional; settings: time 18-24 hrs; outline: as §1
Staphylococcus aureus [17] = assay: Antibacterial activity against methicilin-resistant Staphylococcus aureus NRS 100 assessed as reduction in bacterial growth; format: functional; outline: as §2
Staphylococcus aureus [18] = assay: Antibacterial activity against Staphylococcus aureus ATCC 29213 assessed as reduction in bacterial growth; format: functional; outline: as §1
Enterococcus faecalis [19] = assay: Antibacterial activity against vancomycin-susceptible Enterococcus faecalis NR 31887 assessed as inhibition of bacterial growth incubated for 18 to 24 hrs by broth microdilution assay; format: functional; settings: time 18-24 hrs; outline: as §1
Klebsiella pneumoniae = assay: Antibacterial activity against Klebsiella pneumoniae BAA-1705 assessed as reduction in bacterial growth; format: functional; outline: as §1
Staphylococcus aureus [20] = assay: Antibacterial activity against vancomycin-resistant Staphylococcus aureus VRS 12 assessed as reduction in bacterial growth; format: functional; outline: as §2
[21] = Selectivity index, ratio of CC50 for cytotoxicity against african green monkey Vero cells assessed as reduction in cell viability to MIC for antibacterial activity against Staphylococcus aureus ATCC 29213 assessed as reduction in bacterial growth; format: toxicity, cell-based; settings: read-out: Selectivity Index
Enterococcus faecium [22] = assay: Antibacterial activity against vancomycin-resistant Enterococcus faecium NR 31903 assessed as inhibition of bacterial growth
Staphylococcus aureus [23] = assay: Antibacterial activity against methicilin-resistant Staphylococcus aureus NRS 186 assessed as reduction in bacterial growth; format: functional; outline: as §2

COc1cc(/C=C2\S/C(=N/c3nc4ccccc4o3)NC2=O)ccc1O
MIC (Pseudomonas aeruginosa): > 64 mg/L | MIC (Staphylococcus aureus [1]): 4 mg/L (≈ 10.9 µM) | MIC (Staphylococcus aureus [2]): 4 mg/L (≈ 10.9 µM) | MIC (Staphylococcus aureus [3]): 4 mg/L (≈ 10.9 µM) | MIC (Staphylococcus aureus [4]): 4 mg/L (≈ 10.9 µM) | MIC (Staphylococcus aureus [5]): 4 mg/L (≈ 10.9 µM) | MIC (Acinetobacter baumannii): > 64 mg/L | CC50 at 72 h [6]: > 40 mg/L | MIC (Staphylococcus aureus [7]): 4 mg/L (≈ 10.9 µM) | MIC (Enterococcus faecium [8]): 0.25 mg/L (≈ 0.68 µM) | MIC (Enterococcus faecalis [9]): 16 mg/L (≈ 43.6 µM) | MIC (Escherichia coli): > 64 mg/L | MIC (Staphylococcus aureus [10]): 2 mg/L (≈ 5.44 µM) | MIC (Staphylococcus aureus [11]): 4 mg/L (≈ 10.9 µM) | MIC (Enterococcus faecalis [12]): 16 mg/L (≈ 43.6 µM) | MIC (Staphylococcus aureus [13]): 4 mg/L (≈ 10.9 µM) | MIC (Enterococcus faecium [14]): 0.25 mg/L (≈ 0.68 µM) | MIC (Enterococcus faecalis [15]): 16 mg/L (≈ 43.6 µM) | MIC (Enterococcus faecalis [16]): 16 mg/L (≈ 43.6 µM) | MIC (Staphylococcus aureus [17]): 2 mg/L (≈ 5.44 µM) | MIC (Staphylococcus aureus [18]): 2 mg/L (≈ 5.44 µM) | MIC (Enterococcus faecalis [19]): 16 mg/L (≈ 43.6 µM) | MIC (Klebsiella pneumoniae): > 64 mg/L | MIC (Staphylococcus aureus [20]): 2 mg/L (≈ 5.44 µM) | selectivity ratio [21]: > 20 | MIC (Enterococcus faecium [22]): 4 mg/L (≈ 10.9 µM) | MIC (Staphylococcus aureus [23]): 2 mg/L (≈ 5.44 µM)

O=C1N/C(=N\c2nc3ccccc3o2)S/C1=C\c1cccc(O)c1
MIC (Pseudomonas aeruginosa): > 64 mg/L | MIC (Staphylococcus aureus [1]): 2 mg/L (≈ 5.93 µM) | MIC (Staphylococcus aureus [2]): 2 mg/L (≈ 5.93 µM) | MIC (Staphylococcus aureus [3]): 2 mg/L (≈ 5.93 µM) | MIC (Staphylococcus aureus [4]): 2 mg/L (≈ 5.93 µM) | MIC (Staphylococcus aureus [5]): 2 mg/L (≈ 5.93 µM) | MIC (Acinetobacter baumannii): > 64 mg/L | CC50 at 72 h [6]: > 40 mg/L | MIC (Staphylococcus aureus [7]): 2 mg/L (≈ 5.93 µM) | MIC (Enterococcus faecium [8]): 0.25 mg/L (≈ 0.741 µM) | MIC (Enterococcus faecalis [9]): 16 mg/L (≈ 47.4 µM) | MIC (Escherichia coli): > 64 mg/L | MIC (Staphylococcus aureus [10]): 2 mg/L (≈ 5.93 µM) | MIC (Staphylococcus aureus [11]): 2 mg/L (≈ 5.93 µM) | MIC (Enterococcus faecalis [12]): 16 mg/L (≈ 47.4 µM) | MIC (Staphylococcus aureus [13]): 2 mg/L (≈ 5.93 µM) | MIC (Enterococcus faecium [14]): 0.25 mg/L (≈ 0.741 µM) | MIC (Enterococcus faecalis [15]): 16 mg/L (≈ 47.4 µM) | MIC (Enterococcus faecalis [16]): 16 mg/L (≈ 47.4 µM) | MIC (Staphylococcus aureus [17]): 1 mg/L (≈ 2.96 µM) | MIC (Staphylococcus aureus [18]): 2 mg/L (≈ 5.93 µM) | MIC (Enterococcus faecalis [19]): 8 mg/L (≈ 23.7 µM) | MIC (Klebsiella pneumoniae): > 64 mg/L | MIC (Staphylococcus aureus [20]): 2 mg/L (≈ 5.93 µM) | selectivity ratio [21]: > 20 | MIC (Enterococcus faecium [22]): 4 mg/L (≈ 11.9 µM) | MIC (Staphylococcus aureus [23]): 1 mg/L (≈ 2.96 µM)

C[C@H]1COc2c(N3CCN(C)CC3)c(F)cc3c(=O)c(C(=O)O)cn1c23 [LEVOFLOXACIN ANHYDROUS]
MIC (Staphylococcus aureus [1]): 0.125 mg/L (≈ 0.346 µM) | MIC (Staphylococcus aureus [2]): 0.25 mg/L (≈ 0.692 µM) | MIC (Staphylococcus aureus [3]): 8 mg/L (≈ 22.1 µM) | MIC (Staphylococcus aureus [4]): 32 mg/L (≈ 88.6 µM) | MIC (Staphylococcus aureus [5]): 64 mg/L (≈ 177 µM) | CC50 at 72 h [6]: > 100 mg/L | MIC (Staphylococcus aureus [7]): 16 mg/L (≈ 44.3 µM) | MIC (Enterococcus faecium [8]): 64 mg/L (≈ 177 µM) | MIC (Enterococcus faecalis [9]): 0.25 mg/L (≈ 0.692 µM) | MIC (Staphylococcus aureus [10]): 16 mg/L (≈ 44.3 µM) | MIC (Staphylococcus aureus [11]): > 64 mg/L | MIC (Enterococcus faecalis [12]): 0.25 mg/L (≈ 0.692 µM) | MIC (Staphylococcus aureus [13]): 32 mg/L (≈ 88.6 µM) | MIC (Enterococcus faecium [14]): 64 mg/L (≈ 177 µM) | MIC (Enterococcus faecalis [15]): 0.25 mg/L (≈ 0.692 µM) | MIC (Enterococcus faecalis [16]): 0.25 mg/L (≈ 0.692 µM) | MIC (Staphylococcus aureus [17]): 0.25 mg/L (≈ 0.692 µM) | MIC (Staphylococcus aureus [18]): 0.125 mg/L (≈ 0.346 µM) | MIC (Enterococcus faecalis [19]): 0.25 mg/L (≈ 0.692 µM) | MIC (Klebsiella pneumoniae): 64 mg/L (≈ 177 µM) | MIC (Staphylococcus aureus [20]): 32 mg/L (≈ 88.6 µM) | MIC (Enterococcus faecium [22]): > 64 mg/L | MIC (Staphylococcus aureus [23]): 8 mg/L (≈ 22.1 µM)

Reference: ChEMBL document CHEMBL5329174, “Discovery of benzoxazole-thiazolidinone hybrids as promising antibacterial agents against Staphylococcus aureus and Enterococcus species” (RSC Med Chem, 2023)
